pIC50: −log10 of the molar value.
Key:
Toxoplasma gondii [1] = assay: Compound tested on intracellular parasites Toxoplasma gondii in vero cells after 24 h; type: functional, organism-based
How it was run: (§1)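 Infected Vero cultures (tachyzoites, 1:10, 24 h at 37 °C beforehand) were exposed 24 h to compound over 0.01–30 mM, as a dilution series (0.1, 1, 10, 20, 30 mM) in triplicate per assay. Trypan blue exclusion was the read-out, and IC50 (mean ± SD) came from non-linear regression.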

Toxoplasma gondii [2] = assay: Mean number of intracellular parasites in vero cells was determined after treatment with compound (Untreated=768); type: functional
Vero [3] = assay: Compound tested on vero cells infected with Toxoplasma gondii after 24 h; type: functional, cell-based; conditions: Chlorocebus sabaeus; how it was run: as §1
Vero [4] = assay: Compound tested for percent reduction of vero cells infected with Toxoplasma gondii after 24 h at 37 degree Celsius (Untreated=76); type: functional, Chlorocebus sabaeus
Vero [5] = assay: Compound tested for percent reduction of vero cells infected with Toxoplasma gondii after 24 hr at 37 degree Centigrade (Untreated=81); type: functional, Chlorocebus sabaeus
Toxoplasma gondii [6] = assay: Mean number of intracellular parasites in vero cells was determined after treatment with compound (Untreated=783); type: functional
Vero [7] = assay: Compound tested for percent of vero cells infected with Toxoplasma gondii after 24 hr at 37 degree Centigrade (Untreated=84)
Toxoplasma gondii [8] = assay: Mean number of intracellular parasites in vero cells was determined after treatment with compound (Untreated=642); type: functional
Toxoplasma gondii [9] = assay: Mean number of intracellular parasites in vero cells was determined after treatment with compound (Untreated=687); type: functional
Vero [10] = assay: Compound tested for percent reduction of vero cells infected with Toxoplasma gondii after 24 h at 37 degree Centigrade (Untreated=83); type: functional, Chlorocebus sabaeus
Vero [11] = assay: Compound tested for percent reduction of vero cells infected with Toxoplasma gondii after 24 hr at 37 degree Centigrade (Untreated=72); type: functional, Chlorocebus sabaeus
Toxoplasma gondii [12] = assay: Mean number of intracellular parasites in vero cells was determined after treatment with compound (Untreated=786); type: functional
Toxoplasma gondii [13] = assay: Mean number of intracellular parasites in vero cells was determined after treatment with compound (Untreated=663); type: functional
Vero [14] = assay: Compound tested for percent reduction of vero cells infected with Toxoplasma gondii after 24 h at 37 degree Celsius (Untreated=86); type: functional, Chlorocebus sabaeus
Toxoplasma gondii [15] = assay: Mean number of intracellular parasites in vero cells was determined after treatment with compound (Untreated=726); type: functional
Vero [16] = assay: Compound tested for percent reduction of vero cells infected with Toxoplasma gondii after 24 h at 37 degree Celsius (Untreated=87); type: functional, Chlorocebus sabaeus
Toxoplasma gondii [17] = assay: Mean number of intracellular parasites in vero cells was determined after treatment with compound (Untreated=888); type: functional
[18] = Mean number of intracellular parasites in vero cells was determined after treatment with compound (Untreated=852); type: functional, Toxoplasma gondii
Vero [19] = assay: Compound tested for percent reduction of vero cells infected with Toxoplasma gondii after 24 hr at 37 degree Centigrade (Untreated=85); type: functional, Chlorocebus sabaeus
Toxoplasma gondii [20] = assay: Mean number of intracellular parasites in vero cells was determined after treatment with compound (Untreated=732); type: functional
Vero [21] = assay: Compound tested for percent reduction of vero cells infected with Toxoplasma gondii after 24 hr at 37 degree Centigrade (Untreated=80); type: functional, Chlorocebus sabaeus
Toxoplasma gondii [22] = assay: Mean number of intracellular parasites in vero cells was determined after treatment with compound (Untreated=913); type: functional
Toxoplasma gondii [23] = assay: Mean number of intracellular parasites in vero cells was determined after treatment with compound (Untreated=627); type: functional
Toxoplasma gondii [24] = assay: Mean number of intracellular parasites in vero cells was determined after treatment with compound (Untreated=628); type: functional
Toxoplasma gondii [25] = assay: Mean number of intracellular parasites in vero cells was determined after treatment with compound (Untreated=840); type: functional
Vero [26] = assay: Compound tested for percent reduction of vero cells infected with Toxoplasma gondii after 24 h at 37 degree Celsius (Untreated=65); type: functional, Chlorocebus sabaeus
Toxoplasma gondii [27] = assay: Mean number of intracellular parasites in vero cells was determined after treatment with compound (Untreated=698); type: functional
Toxoplasma gondii [28] = assay: Mean number of intracellular parasites in vero cells was determined after treatment with compound (Untreated=683); type: functional
Vero [29] = assay: Compound tested for percent reduction of vero cells infected with Toxoplasma gondii after 24 h at 37 degree Centigrade (Untreated=89); type: functional, Chlorocebus sabaeus
Toxoplasma gondii [30] = assay: Mean number of intracellular parasites in vero cells was determined after treatment with compound (Untreated=442); type: functional

CC/N=C(/S)N/N=C/c1cccc([N+](=O)[O-])c1
pIC50 (Toxoplasma gondii [1]): 4.10 | Mean number of parasites (Toxoplasma gondii [2]): 5 | pIC50 (Vero [3]): 3.00 | Reduction (Vero [4]): 7%

CC/N=C(/S)N/N=C/c1ccccc1[N+](=O)[O-]
pIC50 (Toxoplasma gondii [1]): 3.30 | Reduction (Vero [5]): 8% | pIC50 (Vero [3]): 2.70 | Mean number of parasites (Toxoplasma gondii [6]): 1

C/N=C(/S)N/N=C/c1cccc([N+](=O)[O-])c1
pIC50 (Toxoplasma gondii [1]): 3.30 | pIC50 (Vero [3]): 2.82 | Infected cells (Vero [7]): 9% | Mean number of parasites (Toxoplasma gondii [8]): 1

O=C(O)CC1S/C(=N\N=C\c2ccccc2[N+](=O)[O-])N(c2ccccc2)C1=O (centres undefined)
Mean number of parasites (Toxoplasma gondii [9]): 2 | Reduction (Vero [10]): 8%

O=C(O)CC1S/C(=N\N=C\c2cccc([N+](=O)[O-])c2)N(c2ccccc2)C1=O (centres undefined)
Reduction (Vero [11]): 13% | Mean number of parasites (Toxoplasma gondii [12]): 2

CCN1C(=O)C(CC(=O)O)S/C1=N\N=C\c1ccccc1[N+](=O)[O-] (centres undefined)
Mean number of parasites (Toxoplasma gondii [13]): 3 | Reduction (Vero [14]): 14%

CN1C(=O)C(CC(=O)O)S/C1=N\N=C\c1ccc([N+](=O)[O-])cc1 (centres undefined)
Mean number of parasites (Toxoplasma gondii [15]): 2 | Reduction (Vero [16]): 13%

Nc1ccc(S(=O)(=O)Nc2ncccn2)cc1 [SULFADIAZINE]
pIC50 (Toxoplasma gondii [1]): 4.00 | pIC50 (Vero [3]): 4.05

CN1C(=O)C(CC(=O)O)S/C1=N\N=C\c1ccccc1[N+](=O)[O-] (centres undefined)
pIC50 (Toxoplasma gondii [1]): 3.30 | pIC50 (Vero [3]): 2.70 | Infected cells (Vero [7]): 15% | Mean number of parasites (Toxoplasma gondii [17]): 3

CC/N=C(/S)N/N=C/c1ccc([N+](=O)[O-])cc1
pIC50 (Toxoplasma gondii [1]): 3.30 | pIC50 (Vero [3]): 2.60 | Reduction (Vero [14]): 17% | Mean number of parasites [18]: 9

O=C(O)CC1SC(N/N=C/c2ccc([N+](=O)[O-])cc2)=NC1=O (centres undefined)
pIC50 (Toxoplasma gondii [1]): 3.30 | pIC50 (Vero [3]): 2.60 | Reduction (Vero [19]): 16% | Mean number of parasites (Toxoplasma gondii [20]): 4

NC(=O)NO [HYDROXYUREA]
pIC50 (Toxoplasma gondii [1]): 4.00 | pIC50 (Vero [3]): 4.00 | Reduction (Vero [21]): 26% | Mean number of parasites (Toxoplasma gondii [22]): 186

CCN1C(=O)C(CC(=O)O)S/C1=N\N=C\c1cccc([N+](=O)[O-])c1 (centres undefined)
Reduction (Vero [19]): 19% | Mean number of parasites (Toxoplasma gondii [20]): 3

N/C(S)=N/N=C/c1cccc([N+](=O)[O-])c1
pIC50 (Toxoplasma gondii [1]): 4.00 | Mean number of parasites (Toxoplasma gondii [2]): 3 | pIC50 (Vero [3]): 2.70 | Reduction (Vero [4]): 4%

CCN1C(=O)C(CC(=O)O)S/C1=N\N=C\c1ccc([N+](=O)[O-])cc1 (centres undefined)
pIC50 (Toxoplasma gondii [1]): 3.30 | pIC50 (Vero [3]): 2.70 | Reduction (Vero [21]): 7% | Mean number of parasites (Toxoplasma gondii [23]): 2

CN1C(=O)C(CC(=O)O)S/C1=N\N=C\c1cccc([N+](=O)[O-])c1 (centres undefined)
Reduction (Vero [19]): 11% | Mean number of parasites (Toxoplasma gondii [24]): 2

C/N=C(/S)N/N=C/c1ccccc1[N+](=O)[O-]
pIC50 (Toxoplasma gondii [1]): 3.30 | Reduction (Vero [5]): 9% | pIC50 (Vero [3]): 2.70 | Mean number of parasites (Toxoplasma gondii [6]): 2

O=C(O)CC1SC(N/N=C/c2cccc([N+](=O)[O-])c2)=NC1=O (centres undefined)
pIC50 (Toxoplasma gondii [1]): 3.30 | pIC50 (Vero [3]): 2.70 | Mean number of parasites (Toxoplasma gondii [25]): 4 | Reduction (Vero [21]): 15%

N/C(S)=N/N=C/c1ccc([N+](=O)[O-])cc1
pIC50 (Toxoplasma gondii [1]): 3.30 | pIC50 (Vero [3]): 2.82 | Reduction (Vero [26]): 5% | Mean number of parasites (Toxoplasma gondii [27]): 4

C/N=C(/S)N/N=C/c1ccc([N+](=O)[O-])cc1
Mean number of parasites (Toxoplasma gondii [28]): 72 | pIC50 (Toxoplasma gondii [1]): 2.52 | pIC50 (Vero [3]): 2.00 | Reduction (Vero [29]): 12%

O=[N+]([O-])c1cccc(/C=N/N=C(\S)Nc2ccccc2)c1
pIC50 (Toxoplasma gondii [1]): 4.10 | pIC50 (Vero [3]): 3.00 | Reduction (Vero [26]): 7% | Mean number of parasites (Toxoplasma gondii [30]): 11

O=[N+]([O-])c1ccccc1/C=N/N=C(\S)Nc1ccccc1
pIC50 (Toxoplasma gondii [1]): 3.30 | pIC50 (Vero [3]): 3.00 | Infected cells (Vero [7]): 7% | Mean number of parasites (Toxoplasma gondii [8]): 3

— ChEMBL document CHEMBL1145251, “Synthesis of thiosemicarbazone and 4-thiazolidinone derivatives and their in vitro anti-Toxoplasma gondii activity” (Bioorg Med Chem Lett, 2005)
